Bioassay records as filed in PubChem.
Hits are enriched below; roughly 4.8% of the tested compounds scored in any of these assays.
Calb FLC – C. albicans growth inhibition with fluconazole, primary screen, CaCi-2 strain, Alamar Blue fluorescence | C. albicans CaCi-2 (fluconazole-resistant clinical isolate) + fluconazole, 48 h | growth inhibition, % (concentration not given with the values) | 0.57% of 300,000 active | AID 1979, 2009;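 active means growth inhibition above about 58% in most replicates, limit read from the data, passing the limit was not always enough; inconclusive means exactly half the replicates above a set limit; inactive means most replicates below a set limit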;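 further: all wells also contain fluconazole at 8 µg/ml as a sub-toxic cotreatment; 0% = median of DMSO wells and 100% = median of geldanamycin control wells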
UCH37 DUB inh – inhibitors of human UCH37 deubiquitinase, primary screen, biochemical, Ub-AMC cleavage, fluorescence | Ubiquitin carboxyl-terminal hydrolase isozyme L5 (Homo sapiens), Q9Y5K5 | purified proteasome/UCH37 | inhibition, % (concentration not given with the values) | 0.33% of 330,000 active | AID 588478, 2011;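 active means mean inhibition over replicate wells above about 20%, limit read from the data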;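 further: 0% = compound-free wells with enzyme and 100% = wells lacking proteasome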
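System: Proteasome-associated human UCH37 deubiquitinase; Input: 0.15 nM proteasome in added enzyme buffer; Also added: Ub-AMC substrate from 1 µM stock; Incubation: 30 min compound-proteasome preincubation then 25 min substrate reaction, room temperature; Detection: fluorescence, ex 355 nm, em 460 nm; Read-out: % inhibition of Ub-AMC cleavage fluorescence; Benchmarks: no-proteasome and no-compound wells.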
NALP3 yeast inh – NALP3 inflammasome inhibitors in reconstituted yeast, primary screen, luminescence, uHTS. inhibition, % at 10 µM. Yeast reconstituted NLRP3/ASC/caspase-1, beta-gal luminescence, 24 h. 0.39% of 330,000 active. AID 2825, 2010;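 active means inhibition of 50% or more; inactive means inhibition below 50%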;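 further: plate controls were induced DMSO wells for no effect and uninduced yeast grown without galactose for full effect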
ATG4B inhibitor – ATG4B protease inhibitors, primary screen, biochemical, fluorescence, uHTS; Cysteine protease ATG4B (Homo sapiens), Q9Y4P1; ATG4B cleavage of LC3-PLA2, NBD-HPC fluorescence, 1 h; inhibition, % at 8.33 µM; 0.51% of 340,000 active; in the data active means inhibition above about 40%
Target sequence (Q9Y4P1 whole entry, looked up): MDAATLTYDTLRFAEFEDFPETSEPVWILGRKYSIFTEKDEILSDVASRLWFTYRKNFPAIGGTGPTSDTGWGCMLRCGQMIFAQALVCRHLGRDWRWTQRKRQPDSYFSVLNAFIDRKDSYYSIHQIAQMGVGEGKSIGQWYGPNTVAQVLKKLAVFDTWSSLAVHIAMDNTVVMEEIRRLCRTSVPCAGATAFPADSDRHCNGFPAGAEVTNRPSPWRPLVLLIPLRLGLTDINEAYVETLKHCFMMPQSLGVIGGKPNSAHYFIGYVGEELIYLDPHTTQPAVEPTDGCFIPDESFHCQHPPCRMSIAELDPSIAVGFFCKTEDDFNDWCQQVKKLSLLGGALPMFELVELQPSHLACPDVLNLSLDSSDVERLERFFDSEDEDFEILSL
ALR H2O2 inh – inhibitors of human ALR sulfhydryl oxidase, primary screen, biochemical, H2O2 detection, HRP-luminol luminescence, single point. FAD-linked sulfhydryl oxidase ALR (Homo sapiens), P55789. purified ALR, DTT oxidation. inhibition, % (test concentration not listed). 3.8% of 290,000 active. AID 485317, 2010;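 active means mean replicate inhibition above about 79%, with every replicate also reaching it, limit read from the data; inconclusive means only one of the two criteria met; inactive means mean below limit and not every replicate reaching it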
Target sequence (P55789 whole entry, looked up): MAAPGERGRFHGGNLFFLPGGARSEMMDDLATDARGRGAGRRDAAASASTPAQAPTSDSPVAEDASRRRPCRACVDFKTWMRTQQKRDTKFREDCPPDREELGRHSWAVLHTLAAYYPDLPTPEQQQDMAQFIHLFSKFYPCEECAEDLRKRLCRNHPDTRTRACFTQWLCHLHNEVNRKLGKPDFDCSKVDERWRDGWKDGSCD
NALP1 inh – NALP1 inflammasome inhibitors in reconstituted yeast, colorimetric, S. cerevisiae, triplicate retest; 0.61% of 280,000 active; S. cerevisiae NALP1/ASC/caspase-1 growth, X-gal OD620, 72 h; inhibition, % at 10 µM; AID 2071, 2009; in the data active means inhibition mostly above about 24%, no sharp cut-off; inactive means mostly below about 32%
* marks the source's active call; other numbers are inactive results; i = inactive; ? = inconclusive; . = not tested or not shown; ! = not confirmed by another sample.

SMILES	Calb FLC	UCH37 DUB inh	NALP3 yeast inh	ATG4B inhibitor	ALR H2O2 inh	NALP1 inh
COc1ccc(NC(=O)CSc2nc3[nH]c(=O)cc(O)c3s2)cc1OC	.	5	9	-8	99*	.
COc1cc(/C=C2/NC(=O)N(Cc3ccccc3F)C2=O)ccc1Oc1ccc([N+](=O)[O-])cn1	-6	.	3	4	.	19
CCC(C)NC(=O)Nc1ccc2c(c1)N(C)C(=O)c1ccccc1S2 (centres undefined)	-4	5	-2	2	-3	8
Oc1ccc(N=Nc2ccc3c(c2)OCCO3)c2cccnc12	100*	6	26	0	-42	6
O=C1C2C3C=CC(C4CC34)C2C(=O)N1N=Cc1ccc(-c2ccc(F)cc2[N+](=O)[O-])o1 (centres undefined)	.	4	.	.	.	.
Cc1ccc(NC2CCCN(C(=O)c3ccnc(Cl)c3)C2)cc1C (centres undefined)	33	5	9	9	96*	37
COc1ccc(C(=O)NN=Cc2ccc(OC)c(CN3CCN(c4ccc(F)cc4)CC3)c2)cc1	.	2	.	.	.	.
CCOC(=O)c1c(NC(=O)/C=C\C(=O)O)sc(C)c1-c1ccccc1	29	7	7	5	-2	4
CCC(=O)NC(c1ccc(C)cc1)c1ccc2cccnc2c1O (centres undefined)	0	.	28	5	-5	-37
O=Nc1c(O)c2ccccc2c2ccccc12	94*	2	.	-12	.	.
CN(C)/C=C/C(=O)c1ccc(Br)s1	-13	19	13	-28	92*	1
Cc1[nH]c2ccccc2c1/C=N/NC(=O)CNC(=O)c1ccco1	-4	.	6	-11	95*	-12
Cn1c(N2CCOCC2)nc(-c2ccccc2)c1-c1ccccc1	5	-37	-73	-12	99*	-27
CN(C(=O)COC(=O)c1cc([N+](=O)[O-])ccc1Sc1ccccc1)C1CCS(=O)(=O)C1 (centres undefined)	-3	.	21	-17	-13	28*
CC1CCN(CCOc2cccc(Br)c2)CC1	-25	4	22	0	1	46
Nc1sc(-c2ccccc2)cc1C(=O)NN=Cc1ccc(Cl)cc1	.	-40	.	.	.	.
COc1cc(/C=N/N=C2/NC(=O)C(c3ccccc3)S2)ccc1O (centres undefined)	17	.	-7	5	99*	-2
CSc1ccc(C=NNc2nc(C)cc(C)n2)cc1	.	14	.	.	.	.
Oc1ccccc1C=NN1CCCCCC1	.	0	.	-1	.	.
Fc1cnc(Cl)nc1N1CCN(c2ccccc2)CC1	3	6	12	-3	99*	2
O=c1sc(Nc2ccccc2)nc2ccsc12	-37	-17	49	10	-4	70*
CCOc1ccc(-c2cc(C(=O)NN=Cc3cccnc3)c3ccccc3n2)cc1	.	-53	.	.	.	.
Cc1cc(SCC(=O)N/N=C/c2ccc(O)c(O)c2O)c(C)cc1Br	107*	.	7	5	95*	-11
O=C1c2cccc([N+](=O)[O-])c2C(=O)N1C1CCCCC1	-2	2	5	1	98*	0
O=C(Cc1cc(=O)[nH][nH]1)NN=Cc1cccc(Cl)c1Cl	.	6	.	.	.	.
SMILES	Calb FLC	UCH37 DUB inh	NALP3 yeast inh	ATG4B inhibitor	ALR H2O2 inh	NALP1 inh
C=CCc1c(C)nc(C)nc1NN=Cc1ccc(F)cc1	.	10	.	.	.	.
Cc1ccc(NC(=O)N/C=C/c2ccco2)cc1C	24	1	9	6	87*	4
CCCC(c1nnnn1C(C)(C)C)N1CCN(Cc2ccccc2OC)CC1 (centres undefined)	-7	3	26	-1	-5	-7
NC1=NC(=O)/C(=C\c2ccc(O)c([N+](=O)[O-])c2)S1	-2	24*	25	0	-12	-4
Cc1ccc2oc(=O)c(/C=C(\O)c3cccs3)nc2c1	20	6	10	2	3	6
CCN(CCCNS(=O)(=O)c1ccc2c(c1)oc(=O)n2C)c1cccc(C)c1	.	3	-3	-9	97*	.
CN(C)c1ccc(/C=N/NC(=O)CCCO)cc1	-8	.	13	7	96*	12
NC[C@H](Cc1ccccc1)NCCCCC1CCCCC1	.	0	23	4	-3	.
CCCNC(=O)C(Cc1ccccc1)NS(=O)(=O)c1ccc2c(c1)CCC(=O)N2 (centres undefined)	8	-1	2	-5	84*	18
Cc1cc(SCC(=O)NN=Cc2ccco2)nc2ccccc12	.	2	.	.	.	.
O=C(NCc1ccccc1)c1ccc(Oc2ccc(C(=O)NCc3ccccc3)cc2)cc1	-6	3	13	5	5	14
NNC(=O)c1cc(O)c(O)c(O)c1	95*	3	8	-9	99*	-12
O=C(NNC(=O)C1[C@H]2CCCC[C@@H]12)c1ccc(=O)oc1 (some centres undefined)	2	-119	-4	5	96*	-5
COC1=C(Nc2ccc(O)cc2)C(=O)c2ccccc2C1=O	42	10	19	-6	99*	47
Cc1cc2c(nn1)CCCC2=NO	.	5	.	.	.	.
Cc1cc(Nc2ccccc2)n(-c2cccc(Cl)c2)n1	-29	1	-17	38	99*	-4
O=C(NNc1nc2ccccc2nc1C(F)(F)F)c1ccccc1	-25	2	23	-1	98*	6
Cc1ccc(-c2[nH]c3ccccc3c2C(C[N+](=O)[O-])c2ccco2)cc1 (centres undefined)	-1	-5	36	7	94*	41
COc1cc([N+](=O)[O-])cc(/C=N/NC(=O)c2cc(C)nc3ccccc23)c1O	-2	.	8	8	2	17
Cc1oc(-c2ccccc2Cl)nc1CS(=O)CC(=O)N1CCN(c2ccccc2)CC1 (centres undefined)	0	0	7	-11	99*	12
O=S(=O)(ON=C1CCCc2ccccc21)c1ccccc1	.	1	.	.	.	.
O=C(CSCC(=O)N1CCCc2ccccc21)Nc1nc(-c2ccccc2)cs1	-5	5	-9	-4	100*	14
O=C(NN=Cc1ccc(-c2ccccc2[N+](=O)[O-])o1)c1cccnc1	.	20	.	.	.	.
COc1ccc(Br)cc1C=c1sc2nc(-c3ccco3)nn2c1=O	.	-1	.	.	.	.
COc1cc(C=NNc2ccccn2)ccc1O	.	10	.	.	.	.
Cc1ccc(NN=Cc2ccc(N3CCOCC3)cc2)cc1C	.	0	.	.	.	.
